{"source": "ChEMBL document CHEMBL4706595", "about": "“1,3-Oxazine-2-one derived dual-targeted molecules against replicating and non-replicating forms of Mycobacterium tuberculosis” (Eur J Med Chem, 2020)", "key": {"[1]": {"test_system": "Mycobacterium tuberculosis", "test": "Antimycobacterial activity against isoniazid-resistant Mycobacterium tuberculosis H37Rv ATCC 35822 assessed as inhibition of bacterial growth by agar plate dilution method", "format": "functional", "how_it_was_run": "(§1)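 MIC determined by agar plate dilution method; isoniazid and rifampin run as references.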"}, "[2]": {"test_system": "Mycobacterium tuberculosis", "test": "Antimycobacterial activity against rifampicin-resistant Mycobacterium tuberculosis H37Rv ATCC 35838 assessed as inhibition of bacterial growth by agar plate dilution method", "format": "functional", "how_it_was_run": "as §1"}}}
{"compound": "CC(C)=CCC/C(C)=C/COc1ccc(C(=O)OCCCOc2cccc(Nc3nc4ccccc4c(=O)o3)c2)cc1", "values": [{"measurement": "MIC", "setting": "[1]", "value": 4.4, "unit": "µg/mL"}, {"measurement": "MIC", "setting": "[2]", "value": 2.6, "unit": "µg/mL"}]}
{"compound": "NNC(=O)c1ccncc1", "note": "[ISONIAZID]", "values": [{"measurement": "MIC", "setting": "[1]", "value": "> 8", "unit": "µg/mL"}, {"measurement": "MIC", "setting": "[2]", "value": 0.25, "unit": "µg/mL"}]}
{"compound": "CO[C@H]1/C=C/O[C@@]2(C)Oc3c(C)c(O)c4c(O)c(c(/C=N/N5CCN(C)CC5)c(O)c4c3C2=O)NC(=O)/C(C)=C\\C=C\\[C@H](C)[C@H](O)[C@@H](C)[C@@H](O)[C@@H](C)[C@H](OC(C)=O)[C@@H]1C", "note": "[RIFAMPIN]", "values": [{"measurement": "MIC", "setting": "[1]", "value": 0.03, "unit": "µg/mL"}, {"measurement": "MIC", "setting": "[2]", "value": "> 2", "unit": "µg/mL"}]}
{"compound": "CC(C)=CCC/C(C)=C/CC/C(C)=C/COc1ccc(C(=O)OCCCOc2cccc(Nc3nc4ccccc4c(=O)o3)c2)cc1", "values": [{"measurement": "MIC", "setting": "[1]", "value": 2.3, "unit": "µg/mL"}, {"measurement": "MIC", "setting": "[2]", "value": 1.8, "unit": "µg/mL"}]}
